pIC50: −log10 of the molar value. Activity calls are given as the source filed them. The calls are words filed in the database; no cut-off is given here.
How the values were obtained:
[1] = tested on: HeLa; experiment: Cytotoxicity against human HeLa cells after 48 hrs by MTT assay; type: functional, cell-based
Method in brief: (§1)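 Cells kept in RPMI-1640 with 10% FBS, 2 mmol/L glutamine, penicillin and streptomycin at 37 °C, 5% CO2. Seeded at 5 × 10³ cells/well and left 24 h to attach, then exposed to compounds or etoposide reference for 48 h. MTT (5 mg/mL) added for 4 h at 37 °C, supernatant removed, formazan dissolved in DMSO, absorbance read at 490 nm.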

[2] = tested on: K562; experiment: Cytotoxicity against human K562 cells after 48 hrs by MTT assay; type: functional, cell-based; settings: for pIC50: K562, 48 h; method in brief: as §1
[3] = (§2) Cytotoxicity against human K562/A02 cells after 48 hrs by MTT assay; type: functional, cell-based; settings: K562/A02, 48 h; method in brief: as §1
[4] = tested on: K562; experiment: Resistance index, ratio of IC50 for human K562/A02 cells to IC50 for human K562 cells; type: functional
[5] = tested on: K562/A02; experiment: as §2; type: functional, cell-based; method in brief: as §1
[6] = tested on: K562/A02; experiment: Induction of apoptosis in human K562/A02 cells assessed as induction of large cytoplasmic vacuoles at 6 uM after 48 hrs by Hoechst-33342 staining based fluorescence microscopy; type: functional, cell-based
Method in brief: (§3)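 K562/A02 cells treated 48 h at 3, 6 or 12 concentration levels alongside untreated control and 6 etoposide; nuclei stained with Hoechst 33342 and viewed by fluorescence microscopy at 400× for chromatin condensation, nuclear fragmentation and other apoptotic morphology.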

[7] = tested on: K562/A02; experiment: Induction of apoptosis in human K562/A02 cells assessed as induction of abnormal mitotic figures at 6 uM after 48 hrs by Hoechst-33342 staining based fluorescence microscopy; type: functional, cell-based; method in brief: as §3
[8] = tested on: K562/A02; experiment: Induction of apoptosis in human K562/A02 cells assessed as induction of multinucleation at 6 uM after 48 hrs by Hoechst-33342 staining based fluorescence microscopy; type: functional, cell-based; method in brief: as §3
[9] = tested on: K562/A02; experiment: Induction of apoptosis in human K562/A02 cells assessed as induction of large cells formation at 6 uM after 48 hrs by Hoechst-33342 staining based fluorescence microscopy; type: functional, cell-based; method in brief: as §3
[10] = tested on: K562/A02; experiment: Induction of apoptosis in human K562/A02 cells assessed as induction of membrane blebbing at 12 uM after 48 hrs by Hoechst-33342 staining based fluorescence microscopy; type: functional, cell-based; method in brief: as §3
[11] = tested on: K562/A02; experiment: Induction of apoptosis in human K562/A02 cells assessed as induction of cell shrinkage and detachment at 12 uM after 48 hrs by Hoechst-33342 staining based fluorescence microscopy; type: functional; method in brief: as §3
[12] = tested on: K562/A02; experiment: Induction of apoptosis in human K562/A02 cells assessed as induction of chromatin condensation at 12 uM after 48 hrs by Hoechst-33342 staining based fluorescence microscopy; type: functional, cell-based; method in brief: as §3
[13] = tested on: K562/A02; experiment: Induction of apoptosis in human K562/A02 cells assessed as induction of nuclear fragmentation at 12 uM after 48 hrs by Hoechst-33342 staining based fluorescence microscopy; type: functional, cell-based; method in brief: as §3
[14] = tested on: K562/A02; experiment: Induction of apoptosis in human K562/A02 cells assessed as viable cells level at 6 uM after 48 hrs by Annexin V-FITC and propidium iodide double staining based flow cytometry (reference value: 90.7%); type: functional
[15] = tested on: K562/A02; experiment: Induction of apoptosis in human K562/A02 cells assessed as early apoptotic cells level at 6 uM after 48 hrs by Annexin V-FITC and propidium iodide double staining based flow cytometry (reference value: 6.23%); type: functional
[16] = tested on: K562/A02; experiment: Induction of apoptosis in human K562/A02 cells assessed as late apoptotic cells level at 6 uM after 48 hrs by Annexin V-FITC and propidium iodide double staining based flow cytometry (reference value: 1.58%); type: functional
[17] = tested on: K562/A02; experiment: Induction of apoptosis in human K562/A02 cells assessed as necrotic cells level at 6 uM after 48 hrs by Annexin V-FITC and propidium iodide double staining based flow cytometry (reference value: 1.53%); type: functional
[18] = tested on: K562/A02; experiment: Induction of apoptosis in human K562/A02 cells assessed as viable cells level at 3 uM after 48 hrs by Annexin V-FITC and propidium iodide double staining based flow cytometry (reference value: 90.7%); type: functional
[19] = tested on: K562/A02; experiment: Induction of apoptosis in human K562/A02 cells assessed as early apoptotic cells level at 3 uM after 48 hrs by Annexin V-FITC and propidium iodide double staining based flow cytometry (reference value: 6.23%); type: functional
[20] = tested on: K562/A02; experiment: Induction of apoptosis in human K562/A02 cells assessed as late apoptotic cells level at 3 uM after 48 hrs by Annexin V-FITC and propidium iodide double staining based flow cytometry (reference value: 1.58%); type: functional
[21] = tested on: K562/A02; experiment: Induction of apoptosis in human K562/A02 cells assessed as necrotic cells level at 3 uM after 48 hrs by Annexin V-FITC and propidium iodide double staining based flow cytometry (reference value: 1.53%); type: functional
[22] = tested on: K562/A02; experiment: Induction of apoptosis in human K562/A02 cells assessed as viable cells level at 12 uM after 48 hrs by Annexin V-FITC and propidium iodide double staining based flow cytometry (reference value: 90.7%); type: functional
[23] = tested on: K562/A02; experiment: Induction of apoptosis in human K562/A02 cells assessed as early apoptotic cells level at 12 uM after 48 hrs by Annexin V-FITC and propidium iodide double staining based flow cytometry (reference value: 6.23%); type: functional
[24] = tested on: K562/A02; experiment: Induction of apoptosis in human K562/A02 cells assessed as late apoptotic cells level at 12 uM after 48 hrs by Annexin V-FITC and propidium iodide double staining based flow cytometry (reference value: 1.58%); type: functional
[25] = tested on: K562/A02; experiment: Induction of apoptosis in human K562/A02 cells assessed as necrotic cells level at 12 uM after 48 hrs by Annexin V-FITC and propidium iodide double staining based flow cytometry (reference value: 1.53%); type: functional
[26] = Reduction in MDR1 mRNA expression in human K562/A02 cells incubated for 48 hrs by RT-PCR method; type: functional, cell-based
Method in brief: (§4)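 K562 and K562/A02 cells seeded 1 × 10⁵/well in 10% FCS/RPMI-1640; compound added 24 h later, then cultured another 48 h. Total RNA extracted with Trizol, checked at 260/280 nm, reverse transcribed; MDR-1 (157 bp) and β-actin (540 bp) amplified, products run on agarose gel, stained, MDR-1 normalised to β-actin against untreated control.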

[27] = Reduction in MDR1 mRNA expression in human K562/A02 cells assessed as MDR1 mRNA levels at 12 uM incubated for 48 hrs by RT-PCR method (reference value: 100%); type: functional, cell-based; design: scale not given: the % may be the effect or the level left; method in brief: as §4
[28] = Reduction in MDR1 mRNA expression in human K562/A02 cells at 6 uM incubated for 48 hrs by RT-PCR method; type: functional, cell-based; method in brief: as §4
[29] = Reduction in MDR1 mRNA expression in human K562/A02 cells at 6 uM incubated for 48 hrs by RT-PCR method relative to untreated control; type: functional, cell-based; method in brief: as §4
[30] = tested on: K562/A02; experiment: Induction of apoptosis in human K562/A02 cells at 12 uM after 48 hrs by Annexin V-FITC and propidium iodide double staining based flow cytometry (reference value: 7.9 +/- 1.34%); type: functional

For `COc1cc([C@@H]2c3cc4c(cc3[C@@H](NCc3ccco3)[C@H]3COC(=O)[C@H]23)OCO4)cc(OC)c1OC`, the pIC50 [1] was 5.82, the pIC50 [2] was 5.24 and the pIC50 [3] was 4.96. The “Ratio IC50” value [4] was 1.89.

In the case of `COc1cc([C@@H]2c3cc4c(cc3[C@@H](NCc3ccc(C)o3)[C@H]3COC(=O)[C@H]23)OCO4)cc(OC)c1OC`, the pIC50 [1] was 5.71, the pIC50 [2] was 5.17 and the pIC50 [3] was 5.00. The “Ratio IC50” value [4] was 1.48.

In the case of `COc1cc([C@@H]2c3cc4c(cc3[C@@H](NCc3ccc([N+](=O)[O-])o3)[C@H]3COC(=O)[C@H]23)OCO4)cc(OC)c1OC`, the pIC50 [1] was 5.12, the “growth inhibition (GI)” value [2] was “Dose-dependent effect” and the pIC50 [2] was 5.22. The pIC50 [3] was 5.27, the “growth inhibition (GI)” value [5] was “Dose-dependent effect” and the “Ratio IC50” value [4] was 0.905. For the same compound, the Activity [6] was “Active”, the Activity [7] was “Active” and the Activity [8] was “Active”. For the same compound, the Activity [9] was “Active”, the Activity [10] was “Active” and the Activity [11] was “Active”. For the same compound, the Activity [12] was “Active”, the Activity [13] was “Active” and the Activity [14] was 46.4%. It also gave an Activity [15] of 28.2%, an Activity [16] of 11.9% and an Activity [17] of 13.5%. It also gave an Activity [18] of 77.3%, an Activity [19] of 14.8% and an Activity [20] of 4.02%. For the same compound, the Activity [21] was 3.9%, the Activity [22] was 34.5% and the Activity [23] was 56.3%. The Activity [24] was 8.05%, the Activity [25] was 1.09% and the inhibition [26] was “Dose-dependent effect”. The Activity [27] was 31.2%, the “MDR1 mRNA reduction (qualitative)” value [28] was “Active” and the inhibition [29] was 70%. It also gave an Activity [30] of 65.35%.

Compound `COc1cc([C@@H]2c3cc4c(cc3[C@@H](NCc3ccc(CN5CCCC5)o3)[C@H]3COC(=O)[C@H]23)OCO4)cc(OC)c1O` has a pIC50 [1] of 5.92, a pIC50 [2] of 5.28 and a pIC50 [3] of 4.61. For the same compound, the “Ratio IC50” value [4] was 4.67 and the “MDR1 mRNA reduction (qualitative)” value [28] was “Active”.

In the case of `COc1cc([C@@H]2c3cc4c(cc3[C@@H](NCc3ccc(CN5CCN(C)CC5)o3)[C@H]3COC(=O)[C@H]23)OCO4)cc(OC)c1O`, the pIC50 [1] was 5.62, the pIC50 [2] was 5.09 and the pIC50 [3] was 3.70. For the same compound, the “Ratio IC50” value [4] was 24.61.

Work on `CCN(CC)Cc1ccc(CN[C@@H]2c3cc4c(cc3[C@@H](c3cc(OC)c(O)c(OC)c3)[C@H]3C(=O)OC[C@@H]32)OCO4)o1` yielded a pIC50 [1] of 5.20, a pIC50 [2] of 5.08 and a pIC50 [3] of less than 3.00. For the same compound, the “Ratio IC50” value [4] was greater than 100, the “MDR1 mRNA reduction (qualitative)” value [28] was “Active” and the inhibition [29] was 35%.

`COc1cc([C@@H]2c3cc4c(cc3[C@@H](NCc3ccc(C)o3)[C@H]3COC(=O)[C@H]23)OCO4)cc(OC)c1O` showed a pIC50 [1] of 4.22, a pIC50 [2] of 4.18 and a pIC50 [3] of less than 3.00. For the same compound, the “Ratio IC50” value [4] was 34.23.

With `COc1cc([C@@H]2c3cc4c(cc3[C@@H](NCc3ccc([N+](=O)[O-])o3)[C@H]3COC(=O)[C@H]23)OCO4)cc(OC)c1O` the pIC50 [1] was 5.18, the pIC50 [2] was 5.03 and the pIC50 [3] was 4.23. For the same compound, the “Ratio IC50” value [4] was 6.41.

Compound `CCN1CCN(Cc2ccc(CN[C@@H]3c4cc5c(cc4[C@@H](c4cc(OC)c(OC)c(OC)c4)[C@H]4C(=O)OC[C@@H]43)OCO5)o2)CC1` has a pIC50 [1] of less than 4.00, a pIC50 [2] of less than 4.00 and a pIC50 [3] of less than 3.00. For the same compound, the “Ratio IC50” value [4] was greater than 100.
